The record followed here is ChEMBL document CHEMBL2380219, “Physalin A induces apoptotic cell death and protective autophagy in HT1080 human fibrosarcoma cells” (J Nat Prod, 2013).

Activity calls are given as the source filed them. The calls are words filed in the database; no cut-off is given here.

Assay type in all cases: functional, cell-based
In assay [1] the test system is HT-1080. The experiment in a line: Induction of apoptosis in human HT1080 cells expressing beclin 1 siRNA assessed as suppression of LC31to LC32 conversion at 10 uM after 24 hrs by Western blotting analysis relative to control. The method in brief:
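Beclin 1 or nonspecific siRNA transfected into HT1080 cells (5 × 10^5 seeded a day earlier; transfection mixture for 7 h at 37 °C, then normal medium, 24 h before harvest). Cells then got 10 μM for 24 h. Adherent plus floating cells lysed in Hepes pH 7.4/Triton buffer at 4 °C for 60 min. Equal protein on 12% SDS-PAGE, nitrocellulose, ECL. Bands normalized to β-actin, n = 3.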

The subject of assay [2] is HT-1080. The experiment in a line: Induction of apoptosis in human HT1080 cells assessed as downregulation of ICAD at 10 uM pretreated with 3MA for 1 hr prior to compound addition measured after 24 hrs by Western blotting analysis. An outline of the steps:
(§1)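 HT1080 cells pretreated 1 h with 1 mM 3MA or 1 nM rapamycin, then co-incubated with 10 μM for 24 h. Adherent and floating cells lysed in Hepes pH 7.4/Triton buffer. 12% SDS-PAGE, nitrocellulose, antibodies against Fas, FADD, caspase-8, caspase-3, PARP and ICAD, ECL detection. Densities normalized to β-actin; n = 3.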
A general note: Immunoblotting shows a protein as a band on a membrane.

For assay [3], the system named is HT-1080. The experiment in a line: Induction of apoptosis in human HT1080 cells assessed as increase in PARP cleavage at 10 uM pretreated with rapamycin for 1 hr prior to compound addition measured after 24 hrs by Western blotting analysis. The method in brief:
as §1

In assay [4] the test system is HT-1080. The experiment in a line: Induction of apoptosis in human HT1080 cells assessed as increase in procaspase-8 cleavage at 10 uM pretreated with rapamycin for 1 hr prior to compound addition measured after 24 hrs by Western blotting analysis. The method in brief:
as §1

Assay [5] deals with HT-1080. The experiment in a line: Induction of apoptosis in human HT1080 cells assessed as increase in PARP cleavage at 10 uM pretreated with 3MA for 1 hr prior to compound addition measured after 24 hrs by Western blotting analysis. An outline of the steps: as §1
Assay [6] deals with HT-1080. The experiment in a line: Induction of apoptosis in human HT1080 cells assessed as increase in procaspase-8 cleavage at 10 uM pretreated with 3MA for 1 hr prior to compound addition measured after 24 hrs by Western blotting analysis. An outline of the steps: as §1
Assay [7] concerns HT-1080. The experiment in a line: Induction of autophagy in human HT1080 cells assessed as conversion from LC31to LC32 at 10 uM pretreated with 3MA for 1 hr prior to compound addition measured after 24 hrs by Western blotting analysis. The method in brief:
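HT1080 cells pretreated 1 h with 1 mM 3MA or 1 nM rapamycin, then 10 μM added for 24 h. Adherent and floating cells lysed in Hepes pH 7.4/Triton buffer. Equal protein on 12% SDS-PAGE and nitrocellulose, probed for beclin 1 and LC3, ECL detection. Normalized to β-actin, n = 3.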

The subject of assay [8] is HT-1080. The experiment in a line: Induction of autophagy in human HT1080 cells assessed as increase in autophagy ratio at 10 uM pretreated with rapamycin for 1 hr prior to compound addition measured after 24 hrs by MDC staining-based FACS flow cytometric analysis. The method in brief:
(§2)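 HT1080 cells seeded at 3 × 10^5 per flask and grown 24 h. Pretreated 1 h with 1 mM 3MA or 1 nM rapamycin, then 10 μM for 24 h. Collected cells stained with 0.05 mM MDC at 37 °C for 1 h. MDC-positive ratio measured by flow cytometry, n = 3, mean ± SD.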
For orientation: In flow cytometry, cells or beads pass a laser one at a time.

Assay [9] concerns HT-1080. The experiment in a line: Induction of autophagy in human HT1080 cells assessed as increase in autophagy ratio at 10 uM pretreated with 3MA for 1 hr prior to compound addition measured after 24 hrs by MDC staining-based FACS flow cytometric analysis. The method in brief:
as §2

The test system of assay [10] is HT-1080. The experiment in a line: Induction of autophagy in human HT1080 cells assessed as conversion from LC31to LC32 at 10 uM by Western blotting analysis. To be noted: TDE = time-dependent effect. An outline of the steps: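 HT1080 cells exposed to 10 μM for 6, 12, 18 and 24 h, then lysed in Hepes pH 7.4/Triton buffer at 4 °C for 60 min. Equal protein run on 12% SDS-PAGE, blotted to nitrocellulose, probed for beclin 1 and LC3, ECL detection. Densities taken relative to β-actin, n = 3.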

The test system of assay [11] is HT-1080. The experiment in a line: Induction of autophagy in human HT1080 cells at 10 uM by MDC staining-based FACS flow cytometric analysis. Particulars: TDE = time-dependent effect. The method in brief:
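HT1080 cells (3 × 10^5 per flask, grown 24 h) exposed to 10 μM for 12, 24 and 36 h. Cells collected and stained with 0.05 mM MDC at 37 °C for 1 h. MDC-positive ratio measured by flow cytometry, n = 3.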

Assay [12] has as its system HT-1080. The experiment in a line: Induction of apoptosis in human HT1080 cells assessed as change in procaspase-9 expression level at 10 uM after 6 to 24 hrs by Western blotting analysis. The method in brief:
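HT1080 cells treated with 10 μM for 6, 12, 18 and 24 h. Adherent and floating cells lysed 60 min at 4 °C in Hepes pH 7.4/1% Triton X-100 buffer with phosphatase and protease inhibitors. Equal protein run on 12% SDS-PAGE, transferred to nitrocellulose, probed with specific antibodies, HRP/ECL detection. Band density normalized to β-actin; n = 3.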

Assay [13] relates to HT-1080. The experiment in a line: Induction of apoptosis in human HT1080 cells assessed as procaspase-8 cleavage at 10 uM by Western blotting analysis. To be noted: TDE = time-dependent effect.
Assay [14] has as its system HT-1080. The experiment in a line: Cytotoxicity against human HT1080 cells assessed as growth inhibition at 10 uM pretreated with z-IETD-FMK for 1 hr prior to compound addition measured after 24 hrs by MTT assay. The method in brief: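 HT1080 seeded 0.8 × 10^4 cells/well. MTT 2 h at 37 °C, formazan in DMSO, A492 read. Inhibition % calculated against untreated and blank wells.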
(In general: Tetrazolium dyes change colour on reduction, which living cells bring about.)

Assay [15] deals with HT-1080. The experiment in a line: Induction of apoptosis in human HT1080 cells assessed as appearance of granular apoptotic bodies at 10 uM after 24 hrs by acridine orange staining-based fluorescence microscopic analysis. The method in brief: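 HT1080 cells, 2 × 10^4/well, cultured 24 h, then exposed to 10 μM for 24 h. Stained with acridine orange 20 μg/mL for 15 min in the dark and examined by fluorescence microscopy at 200×.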

Assay [16] relates to HT-1080. The experiment in a line: Cytotoxicity against human HT1080 cells assessed as growth inhibition at 1 to 100 uM by MTT assay. To be noted: TDE = time-dependent effect.
The test system of assay [17] is HL-60. The experiment in a line: Cytotoxicity against human HL60 cells assessed as growth inhibition after 24 hrs by MTT assay. The method in brief:
(§3)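 Seeded 0.8 × 10^4 cells/well, cultured 24 h, then exposed to 0, 10, 20, 40 or 80 μM for 24 h (DMSO <0.05%) in RPMI 1640 or MEM with 10% FBS. Adherent lines rinsed with PBS, given MTT 2 h at 37 °C. Suspension lines (U937, HL60) given MTT 2 h, then centrifuged. Formazan dissolved in DMSO, A492 read. Inhibition % = (control − sample)/(control − blank) × 100.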

In assay [18] the test system is A549. The experiment in a line: Cytotoxicity against human A549 cells assessed as growth inhibition after 24 hrs by MTT assay. An outline of the steps:
as §3

Assay [19] has as its system A375-S2. The experiment in a line: Cytotoxicity against human A375-S2 cells assessed as growth inhibition after 24 hrs by MTT assay. An outline of the steps: as §3
Assay [20] relates to HepG2. The experiment in a line: Cytotoxicity against human HepG2 cells assessed as growth inhibition after 24 hrs by MTT assay. The method in brief: as §3
The test system of assay [21] is HT-1080. The experiment in a line: Cytotoxicity against human HT1080 cells assessed as growth inhibition after 24 hrs by MTT assay. To be noted: HT-1080, 24 h.

As a reminder, the IC50 is the concentration needed to halve the response being measured. On to `C=C1C(=O)O[C@@H]2C[C@@]1(C)[C@@H]1C(=O)[C@]3(O)O[C@]14[C@@]2(C)OC(=O)[C@@]4(O)CC[C@H]1[C@H]3[C@H](O)C=C2CC=CC(=O)[C@@]21C` [PHYSALIN A], for which the outcome in assay [1], in assay [2], in assay [5], in [6], in assay [8] and in [15] was Active. Besides, the result in assay [3], in assay [4], in [7], in [9] and in assay [12] was inactive. The Activity result in [10], in [11] and in assay [13] was “tde” in each case. For the same molecule, the “growth inhibition (GI)” value in assay [14] is “Active”. Further, the “growth inhibition (GI)” value in assay [16] is “tde”; in assay [17] it was “Dose-dependent effect”; in assay [18] it was “Dose-dependent effect”; in assay [19] it was “Dose-dependent effect”; in assay [20], “Dose-dependent effect”. Further, the IC50 in assay [21] is 10.7 µM.
